{
  "source": "paper PMC9643156",
  "about": "(Acta Pharmaceutica Sinica. B, 2022)",
  "key": {"[1]": {"system": "LNCaP, 22RV1 and LNCaP-ENZR cells", "experiment": "Viability screen of 197 compounds in PCa cells", "format": "cell-based", "conditions": "20 μmol/L, 72 h, 22RV1, LNCaP-ENZR cells"}, "[2]": {"system": "22RV1 orthotopic xenografts", "experiment": "22RV1 orthotopic xenografts", "format": "in vivo, BALB/c-nude mice", "conditions": "LLU-206 25 mg/kg i.v.; ENZ 10 mg/kg p.o.", "method_in_brief": "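Mice aged 6–8 weeks carried 22RV1 tumours implanted orthotopically in the prostate. Tumour growth was followed by bioluminescence imaging and analysed as average fluorescence values, n = 6 per group. Relative tumour weight was recorded at the end. Paraffin-embedded tumours were H&E-stained and stained for Ki-67 by IHC; Ki-67 and necrotic area were quantified by image analysis. Data are mean ± SEM, one-way ANOVA with Tukey.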"}, "LNCaP-ENZR xenografts": {"system": "LNCaP-ENZR xenografts", "experiment": "LNCaP-ENZR subcutaneous xenografts", "format": "in vivo, NOD-SCID mice", "conditions": "LLU-206 10, 25 mg/kg via tail vein; ENZ 10 mg/kg by gavage"}},
  "data": [
    {"smiles": "CNC(=O)c1ccc(N2C(=S)N(c3cnc(C#N)c(C(F)(F)F)c3)C(=O)C23CCC3)cc1F", "note": "[ARN-509, apalutamide]", "values": [
      {"measurement": "anti-PCa activity / inhibition of proliferation in the viability screen", "setting": "[1]", "result": "no significant inhibition"}
    ]},
    {"smiles": "CNC(=O)c1ccc(N2C(=S)N(c3ccc(C#N)c(C(F)(F)F)c3)C(=O)C2(C)C)cc1F", "note": "[ENZ, Enzalutamide]", "values": [
      {"measurement": "growth of 22RV1 orthotopic xenografts", "setting": "[2]", "result": "exhibited resistance"},
      {"measurement": "antitumor activity in LNCaP-ENZR xenografts (tumor volume, tumor weight, serum PSA)", "setting": "LNCaP-ENZR xenografts", "result": "completely resistant"}
    ]},
    {"smiles": "CC(O)c1cc(C(=O)N[C@@H](C)Cn2ccc(-c3ccc(C#N)c(Cl)c3)n2)[nH]n1", "note": "(stereo partly shown) [ODM-201, darolutamide]", "values": [
      {"measurement": "anti-PCa activity / inhibition of proliferation in the viability screen", "setting": "[1]", "result": "no significant inhibition"}
    ]}
  ]
}
